High-throughput results deposited in PubChem BioAssay by The Scripps Research Institute Molecular Screening Center.
Shown are actives, neighbours in structure and some others; about 2.9% of the full set was active somewhere.
OX1R antag-1 = antagonists of human orexin 1 receptor (OX1R). O43613. OX1R-expressing cells, FRET antagonist read-out. inhibition, % at 6.6 µM. 330,000 compounds, 1.8% hits. AID 485270; in the data active = inhibition mostly above about 38%, no sharp cut-off; inactive = mostly below about 40%;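 also: 0% = agonist challenge alone and 100% = reference antagonist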
Target sequence (O43613 whole entry, looked up): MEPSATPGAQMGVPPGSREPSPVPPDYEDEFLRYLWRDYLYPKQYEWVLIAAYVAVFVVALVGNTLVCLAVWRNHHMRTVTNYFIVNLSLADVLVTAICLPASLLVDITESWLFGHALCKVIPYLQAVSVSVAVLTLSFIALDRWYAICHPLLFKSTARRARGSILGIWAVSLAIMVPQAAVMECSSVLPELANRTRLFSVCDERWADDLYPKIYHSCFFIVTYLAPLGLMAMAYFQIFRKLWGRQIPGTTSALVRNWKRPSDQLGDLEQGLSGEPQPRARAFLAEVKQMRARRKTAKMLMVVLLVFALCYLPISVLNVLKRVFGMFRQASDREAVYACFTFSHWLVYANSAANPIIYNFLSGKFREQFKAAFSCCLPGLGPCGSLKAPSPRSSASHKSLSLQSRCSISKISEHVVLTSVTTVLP
CHO-K1 Ca ag = counter-screen for M1 agonists: effect in parental CHO-K1 cells; Fluo-8 calcium fluorescence; scaled to maximal ATP response, vehicle zero; activation, % at 3 µM; 360,000 compounds, 0.48% hits; AID 602248; in the data active = activation above about 15%;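 also: untransfected CHO-K1 host cells lacking M1 receptor as counterscreen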
CHO parental Ca = signal in parental CHO cells, OX1R antagonist counter-screen. parental CHO-K1, ATP-induced calcium, Fluo-8 fluorescence. inhibition, % at 5.6 µM. 330,000 compounds, 0.63% hits;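 active = inhibition above that plate's mean sample inhibition plus 3 SD, cut at about 26% in these data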;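 also: 0% = ATP-challenged DMSO wells and 100% = DMSO wells without ATP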
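test system = CHO parental line | reagent = ATP stimulus | measured by = intracellular calcium via Fluo-8 no-wash fluorescent dye | control set = ATP and no-ATP DMSO wells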
M1 PAM parental = M1 PAM counterscreen hit in parental CHO-K1 cells; ATP EC20, Fluo-8 calcium fluorescence; 0% at ATP EC20, 100% at ATP max; activation, % at 3 µM; 360,000 compounds, 0.02% hits; AID 602247;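 active = activation above the run cutoff, the mean activation of all test compounds plus 3 SD, cut at about 40% in these data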;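 also: peak over basal fluorescence ratio in a 140 s read after ATP addition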
CHO-K1 Ca antag = counter-screen for M1 antagonists: effect in parental CHO-K1 cells. ATP-induced calcium, Fluo-8 fluorescence. inhibition, % at 3 µM. 360,000 compounds, 0.6% hits. AID 602250;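 active = inhibition above a per-plate cutoff, the plate's mean sample inhibition plus 3 SD, cut at about 24% in these data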;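 also: 0% = DMSO plus EC80 ATP and 100% = DMSO alone without ATP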
OX1R antag-2 = human HCRTR1 antagonism | CHO/OX1R cells, Fluo-8 calcium fluorescence, orexin A | 330,000 compounds, 0.43% hits | AID 434989 | inhibition, % at 5 µM;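 active = inhibition above its plate's threshold, mean inhibition of all tested compounds on the plate plus 3 SD, cut at about 37% in these data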;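 also: 0% = orexin A challenge wells and 100% = SB-334867-A antagonist wells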
Starred values were filed as active, the others as inactive; nt = no result given; ! = a repeat was not active.

SMILES	OX1R antag-1	CHO-K1 Ca ag	CHO parental Ca	M1 PAM parental	CHO-K1 Ca antag	OX1R antag-2
CNC(=O)/C(=C\c1ccc([N+](=O)[O-])cc1)NC(C)=O	73*	0	-6	2	-4	-5
CCOc1ccccc1OCCCCCc1c(C)n[nH]c1C	18	5	9	20	-1	2
NS(=O)(=O)c1ccc(CNC(=O)C23CC4CC(CC(C4)C2)C3)cc1	16	-1	7	-9	28*	0
COc1ccc2ccccc2c1-c1sc(Nc2ccccc2)n[n+]1-c1ccc(F)cc1	15	16*	-11	-3	-9	-10
Cc1ccc2nc(C(=O)N3CCc4c([nH]c5ccccc45)C3c3ccccn3)cn2c1 (stereo not drawn)	11	0	-22	9	-14	-18
Cc1cccc(C)c1Nc1nc2ccccc2o1	21	0	-5	-6	25*	-14
Cc1ccccc1C(=O)c1cccn1CC(=O)NCCCN1CCc2ccccc2C1	2	1	-39	10	-16	-21
O=C1CN(CC(=O)Nc2ccc(SC(F)F)cc2)CCN1	3	-1	-1	-16	27*	-1
O=C(COC(=O)Cc1c[nH]c2ccccc12)Nc1cc(S(=O)(=O)N2CCOCC2)ccc1Cl	6	8	-11	6	-21	-18
COc1ccc(N2C(=O)c3cccc4cc(Br)cc(c34)C2=O)cc1	14	0	-10	-16	22	-5
Clc1ccsc1-c1csc(-c2cccnc2)n1	71*	-1	-18	-1	8	17
CC1CCC(C(C)C)C(OC(=O)Cn2c(-c3ccccc3)[n+](C)c3ccccc32)C1 (stereo not drawn)	7	6	42*!	14	12	25
Cc1ccccc1N1C(=O)c2sc3nc4c(c(=O)n3c2C1=O)CCC4	5	0	-15	-8	22	-28
COCC(=O)Nc1cc(C(=O)NCCc2ccccc2)ccc1Cl	12	0	-11	14	-7	-5
CCCN1CCN(CC(=O)Nc2nncs2)CC1	6	3	-5	17	-12	-15
CC1CCC2(CC1)NC(=O)N(CC(=O)Nc1ccc(N3CCOCC3)cc1)C2=O (stereo not drawn)	7	1	71*	5	8	6
CCOc1ccc(S(=O)(=O)Nc2ccccc2C(=O)N2CCOCC2)cc1	8	1	-2	3	-11	-18
CCOc1ccccc1NS(=O)(=O)c1cccc2nsnc12	10	0	-8	-7	-12	0
O=C(NCCc1ccccn1)c1c(-c2ccsc2)sc2ccccc12	48*	5	-32	6	-7	-22
COC(=O)C1(Cc2ccc3c(c2)CCC3)Cc2ccc3c(c2C1=O)CCC3 (stereo not drawn)	nt	0	nt	15	-18	nt
O=C(Oc1ccc(Cl)c2cccnc12)N1CCOCC1	13	0	-22	16	-4	-7
Cc1ccc(N=C(N)N=C(N)N)c(C)c1	11	3	-8	16	-17	-5
CCc1nc(Nc2ccccc2F)c2oc3ccccc3c2n1	44*	-2	-30	7	-25	-31
CC(C)CCNC(=O)c1onc(CSc2nc3ccccc3[nH]2)c1C(=O)NCCC(C)C	18	1	-21	9	-11	-24
COc1ccccc1-c1nc(-c2ccc(C)nc2OC)no1	25	0	-30	-5	26*	-23
O=[N+]([O-])c1cnc(Sc2ccncn2)s1	72*	5	24	1	3	18
O=[N+]([O-])c1ccccc1Oc1ccc(S(=O)(=O)N2CCOCC2)cc1	7	6	0	-8	-18	0
